Holding throughout (type): functional
Assay [1] in a line: Antioxidant activity assessed as nitric oxide scavenging activity at 100 uM after 120 min by Griess assay. Summed up: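 Sodium nitroprusside (5 mM) in phosphate buffer pH 7.4 was incubated with test compound dissolved in dioxane/methanol at 25 °C for 120 min. A solvent-only control was run in parallel. Aliquots were mixed 1:1 with Griess reagent (1% sulfanilamide, 0.1% N-naphthylethylenediamine dihydrochloride, 2% o-phosphoric acid in water).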
On the technique in general: The Griess reaction detects nitrite, a stable product of nitric oxide.

For assay [2], the system named is Radical scavenging activity. Nature of the assay: Antioxidant activity assessed as DPPH free radical scavenging activity at 100 uM after 20 mins. An outline of the steps: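 Compound solutions were added to DPPH in dioxane/ethanol and kept at ambient temperature for 20 min, then absorbance was read at 517 nm. Percent inhibition = (A_control − A_sample)/A_control × 100, […].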
Background: The DPPH test is a chemical assay of radical scavenging.

The test system of assay [3] is Staphylococcus aureus. Nature of the assay: Antimicrobial activity against Staphylococcus aureus NCIM 5021 at 100 ug/disk after 24 hrs by agar disc-diffusion method. Particulars: NCIM 5021, 24 h, read-out: DIZ. Summed up: (§1)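 Agar disc diffusion with NCIM strains. Sterile 6 mm filter-paper discs were moistened with compound in DMSO at 100 or 200 per disc and placed on agar plates pre-inoculated with each organism. Plates were incubated at 37 °C. Growth-inhibition zone diameter was read at 24 h for bacteria and 48 h for fungi.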
(Agar diffusion results depend on both activity and mobility in agar.)

Assay [4] concerns Staphylococcus aureus. Nature of the assay: Antimicrobial activity against Staphylococcus aureus NCIM 5021 at 200 ug/disk after 24 hrs by agar disc-diffusion method. Particulars: NCIM 5021, 24 h, read-out: DIZ. An outline of the steps: as §1
In assay [5] the test system is Bacillus subtilis. Nature of the assay: Antimicrobial activity against Bacillus subtilis NCIM 2063 at 100 ug/disk after 24 hrs by agar disc-diffusion method. Particulars: NCIM 2063, 24 h, read-out: DIZ. An outline of the steps:
as §1

The subject of assay [6] is Bacillus subtilis. Description: Antimicrobial activity against Bacillus subtilis NCIM 2063 at 200 ug/disk after 24 hrs by agar disc-diffusion method. Particulars: NCIM 2063, 24 h, read-out: DIZ. Summed up:
as §1

For assay [7], the system named is Klebsiella pneumoniae. Nature of the assay: Antimicrobial activity against Klebsiella pneumoniae NCIM 2957 at 100 ug/disk after 24 hrs by agar disc-diffusion method. Particulars: NCIM 2957, 24 h, read-out: DIZ. An outline of the steps: as §1
In assay [8] the test system is Klebsiella pneumoniae. Nature of the assay: Antimicrobial activity against Klebsiella pneumoniae NCIM 2957 at 200 ug/disk after 24 hrs by agar disc-diffusion method. Particulars: NCIM 2957, 24 h, read-out: DIZ. Summed up: as §1
The subject of assay [9] is Proteus vulgaris. Nature of the assay: Antimicrobial activity against Proteus vulgaris NCIM 2027 at 100 ug/disk after 24 hrs by agar disc-diffusion method. Particulars: NCIM 2027, 24 h, read-out: DIZ.
The test system of assay [10] is Proteus vulgaris. Nature of the assay: Antimicrobial activity against Proteus vulgaris NCIM 2027 at 200 ug/disk after 24 hrs by agar disc-diffusion method. Particulars: NCIM 2027, 24 h, read-out: DIZ.
Assay [11] relates to Fusarium solani. Nature of the assay: Antimicrobial activity against Fusarium solani NCIM 1330 at 100 ug/disk after 48 hrs by agar disc-diffusion method. Particulars: NCIM 1330, 48 h, read-out: DIZ. Summed up: as §1
Assay [12] deals with Fusarium solani. Nature of the assay: Antimicrobial activity against Fusarium solani NCIM 1330 at 200 ug/disk after 48 hrs by agar disc-diffusion method. Particulars: NCIM 1330, 48 h, read-out: DIZ. An outline of the steps: as §1
Assay [13] has as its system Curvularia lunata. Description: Antimicrobial activity against Curvularia lunata NCIM 716 at 100 ug/disk after 48 hrs by agar disc-diffusion method. Particulars: NCIM 716, 48 h, read-out: DIZ. Summed up: as §1
The subject of assay [14] is Curvularia lunata. Nature of the assay: Antimicrobial activity against Curvularia lunata NCIM 716 at 200 ug/disk after 48 hrs by agar disc-diffusion method. Particulars: NCIM 716, 48 h, read-out: DIZ. An outline of the steps:
as §1

Assay [15] relates to Aspergillus niger. Description: Antimicrobial activity against Aspergillus niger NCIM 596 at 100 ug/disk after 48 hrs by agar disc-diffusion method. Particulars: NCIM 596, 48 h, read-out: DIZ. An outline of the steps:
as §1

In assay [16] the test system is Aspergillus niger. Description: Antimicrobial activity against Aspergillus niger NCIM 596 at 200 ug/disk after 48 hrs by agar disc-diffusion method. Particulars: NCIM 596, 48 h, read-out: DIZ. Summed up:
as §1

Turning to `O=S(=O)(Cc1nnc(CS(=O)(=O)c2ccc(Cl)cc2)o1)Nc1ccc(Cl)cc1`, the figures for the Activity in assay [1] and in assay [2] were 69.4% and 71%, respectively. Besides, the zone of inhibition at 100 µg/disc with Staphylococcus aureus [3] stood at 13 mm; in the assay on Bacillus subtilis [5] it was 12 mm; in the assay on Klebsiella pneumoniae [7], 11 mm; in the assay with Proteus vulgaris [9] it was 13 mm; in the assay with Fusarium solani [11], 17 mm; with Curvularia lunata [13], 14 mm. Moreover, the zone of inhibition at 100 µg/disc with Aspergillus niger [15] worked out at 16 mm. Moreover, the zone of inhibition at 200 µg/disc turned out to be 15 mm with Staphylococcus aureus [4]; 14 mm with Bacillus subtilis [6]; 13 mm in the assay with Klebsiella pneumoniae [8]; 14 mm in the assay with Proteus vulgaris [10]; 19 mm with Fusarium solani [12]; 18 mm in the assay on Curvularia lunata [14]. Also, in the assay on Aspergillus niger [16], the zone of inhibition at 200 µg/disc was found to be 18 mm.

In the case of `O=S(=O)(Cc1nnc(CS(=O)(=O)c2ccccc2)o1)Nc1ccccc1`, the Activity in assay [1] worked out at 66.8%; in assay [2] it was 64.7%. The zone of inhibition at 100 µg/disc in the assay with Staphylococcus aureus [3] worked out at 13 mm; with Bacillus subtilis [5], 12 mm; in the assay with Klebsiella pneumoniae [7] it was 11 mm; in the assay with Proteus vulgaris [9], 12 mm; with Fusarium solani [11], 13 mm; in the assay on Curvularia lunata [13], 16 mm. Besides, the zone of inhibition at 100 µg/disc in the assay on Aspergillus niger [15] is 14 mm. The zone of inhibition at 200 µg/disc was 14 mm in the assay on Staphylococcus aureus [4]; 15 mm with Bacillus subtilis [6]; 12 mm with Klebsiella pneumoniae [8]; 14 mm with Proteus vulgaris [10]; 16 mm in the assay on Fusarium solani [12]; 20 mm in the assay on Curvularia lunata [14]. Further, in the assay on Aspergillus niger [16], the zone of inhibition at 200 µg/disc is 17 mm.

As to `Cc1ccc(NS(=O)(=O)Cc2nnc(CS(=O)(=O)c3ccc(C)cc3)o2)cc1`, the Activity in assay [1] came to 57.2%; in assay [2], 58.6%. Further, the zone of inhibition at 100 µg/disc stood at 12 mm in the assay on Staphylococcus aureus [3]; 11 mm with Bacillus subtilis [5]; 10 mm with Klebsiella pneumoniae [7]; 10 mm in the assay with Proteus vulgaris [9]; 14 mm in the assay on Fusarium solani [11]; 15 mm in the assay on Curvularia lunata [13]. Further, the zone of inhibition at 100 µg/disc in the assay with Aspergillus niger [15] was found to be 13 mm. Besides, the zone of inhibition at 200 µg/disc is 15 mm with Staphylococcus aureus [4]; 13 mm with Bacillus subtilis [6]; 12 mm in the assay on Klebsiella pneumoniae [8]; 12 mm in the assay on Proteus vulgaris [10]; 18 mm with Fusarium solani [12]; 17 mm with Curvularia lunata [14]. In addition, in the assay with Aspergillus niger [16], the zone of inhibition at 200 µg/disc stood at 15 mm.

Turning to `Cc1ccc(NS(=O)(=O)Cc2nnc(-c3ccc(C)cc3)o2)cc1`, the Activity worked out at 54.3% in [1] and 58.1% in [2]. Also, the zone of inhibition at 100 µg/disc in the assay on Staphylococcus aureus [3] was 10 mm; in the assay with Bacillus subtilis [5], 9 mm; in the assay with Klebsiella pneumoniae [7], 7 mm; with Proteus vulgaris [9], 7 mm; with Fusarium solani [11], 12 mm; in the assay with Curvularia lunata [13], 14 mm. Further, the zone of inhibition at 100 µg/disc in the assay on Aspergillus niger [15] worked out at 10 mm. In addition, the zone of inhibition at 200 µg/disc worked out at 12 mm with Staphylococcus aureus [4]; 10 mm in the assay on Bacillus subtilis [6]; 8 mm in the assay with Klebsiella pneumoniae [8]; 9 mm with Proteus vulgaris [10]; 15 mm in the assay with Fusarium solani [12]; 16 mm with Curvularia lunata [14]. For the same molecule, the zone of inhibition at 200 µg/disc in the assay on Aspergillus niger [16] is 12 mm.

The record behind these values is ChEMBL document CHEMBL1240473, “Synthesis and bioassay of aminosulfonyl-1,3,4-oxadiazoles and their interconversion to 1,3,4-thiadiazoles” (2010).
